The text below walks through data of ChEMBL document CHEMBL4028864 (J Med Chem, 2017).

Active and inactive are the calls of the source. The rule behind the calls is not given here.

Data set [1] in a line: Thermodynamic aqueous solubility of the compound at pH 7.4 after 24 hrs by UV absorbance based assay. Type of data set: physicochemical. As to conditions: read-out: Therm_solubility. Put shortly: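 A 20 mM DMSO stock was diluted 1:100 into pH 7.4 PBS, then shaken at 250 rpm for 3 or 24 h at 22.5 ± 2.5 °C. The mixture was filtered and the filtrate diluted with acetonitrile/universal buffer. Absorbance was read at 310 nm against a 6.25–200 μM calibration curve, in triplicate.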

The next data set relates to Plasma. Put plainly: Drug uptake in Wistar rat plasma at 5 mg/kg, po administered via gavage or 1 mg/kg, iv after 4 to 24 hrs by LC-MS/MS analysis. As to conditions: in vivo. In kind it is ADME, organism-based. Put shortly: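 Wistar rats dosed once at 5 mg/kg po or 1 mg/kg iv. Plasma levels were followed as mean ± SEM over 24 h postdose and checked against the limit of quantitation at each time point.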

For a further data set, the target named is Histone deacetylase 9 (Homo sapiens, UniProt Q9UKV0). Put plainly: Inhibition of HDAC9 (unknown origin) at 10 uM in presence of ATP relative to control. Put shortly:
(§1)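 HDAC enzyme inhibition was run by a contract laboratory.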

The target in data set [2] is Protein deacetylase HDAC6 (Homo sapiens) (UniProt Q9UBN7). Put plainly: Inhibition of HDAC6 in human MOLM14 cells assessed as increase in acetylated tubulin level up to 3 uM after 16 hrs by immunoblotting analysis. Type of data set: cell-based. Put shortly: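 KMS-12-BM and MOLM-14 cells were treated for 16 h and then lysed. Acetylated tubulin was detected by immunoblotting, and membranes were reprobed for total tubulin as loading control.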

The next data set has as its system HEL 92.1.7. The experiment in a line: cells. As to conditions: Homo sapiens, HEL 92.1.7, 36 h. Type of data set: functional, cell-based.
Data set [3] can be described thus: Terminal half life in Wistar rat at 1 mg/kg, iv by LC-MS/MS analysis. In kind it is ADME, organism-based. To be noted: in vivo, read-out: beta t1/2 (converted). Put shortly:
(§2)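 Wistar rats given a single 1 mg/kg iv dose. Plasma concentration–time profiles were plotted as mean ± SEM and sampled through 24 h postdose. Values were taken from the iv profile.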

Data set [4] can be described thus: cells. In kind it is functional, cell-based. To be noted: Homo sapiens, XG6, 48 h.
In the next data set the test system is KMS-12-BM. Put plainly: cells. In kind it is functional, cell-based. To be noted: Homo sapiens, 48 h.
Data set [5] can be described thus: cells. As to conditions: Homo sapiens, KHYG, 48 h. In kind it is functional, cell-based.
Data set [6] can be described thus: Volume of distribution at steady state in Wistar rat at 1 mg/kg, iv by LC-MS/MS analysis. In kind it is ADME, organism-based. As to conditions: in vivo, read-out: Vdss. Put shortly: as §2
Data set [7] has as its target Tyrosine-protein kinase JAK2 (Homo sapiens, UniProt O60674). Put plainly: Inhibition of wild type human JAK2 (A829 to G1132 residues) expressed in mammalian cells assessed as residual activity at 1 uM by KINOMEscan assay relative to control. In kind it is cell-based.
Another data set has as its system HL-60. The experiment in a line: Antiproliferative activity against human HL60 cells. Type of data set: functional, cell-based.
The target of the next data set is Histone deacetylase 11 (Homo sapiens, UniProt Q96DB2). Put plainly: Inhibition of C-terminal His tagged human recombinant HDAC11 (1 to 347 residues) expressed in Baculovirus infected insect cells in presence of ATP. Put shortly: as §1
Sequence of Histone deacetylase 11 (Q96DB2 whole entry, the tested form may be a part): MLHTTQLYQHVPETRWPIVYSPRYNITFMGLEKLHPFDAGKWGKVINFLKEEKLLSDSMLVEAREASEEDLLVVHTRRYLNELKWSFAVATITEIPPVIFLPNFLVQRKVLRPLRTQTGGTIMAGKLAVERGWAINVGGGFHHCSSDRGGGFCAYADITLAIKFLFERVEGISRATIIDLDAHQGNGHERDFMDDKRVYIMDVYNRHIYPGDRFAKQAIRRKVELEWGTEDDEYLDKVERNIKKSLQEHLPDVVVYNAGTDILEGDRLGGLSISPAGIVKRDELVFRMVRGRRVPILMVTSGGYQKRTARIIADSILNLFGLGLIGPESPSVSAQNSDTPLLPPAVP

Sequence of Protein deacetylase HDAC6 (Homo sapiens) (Q9UBN7 whole entry): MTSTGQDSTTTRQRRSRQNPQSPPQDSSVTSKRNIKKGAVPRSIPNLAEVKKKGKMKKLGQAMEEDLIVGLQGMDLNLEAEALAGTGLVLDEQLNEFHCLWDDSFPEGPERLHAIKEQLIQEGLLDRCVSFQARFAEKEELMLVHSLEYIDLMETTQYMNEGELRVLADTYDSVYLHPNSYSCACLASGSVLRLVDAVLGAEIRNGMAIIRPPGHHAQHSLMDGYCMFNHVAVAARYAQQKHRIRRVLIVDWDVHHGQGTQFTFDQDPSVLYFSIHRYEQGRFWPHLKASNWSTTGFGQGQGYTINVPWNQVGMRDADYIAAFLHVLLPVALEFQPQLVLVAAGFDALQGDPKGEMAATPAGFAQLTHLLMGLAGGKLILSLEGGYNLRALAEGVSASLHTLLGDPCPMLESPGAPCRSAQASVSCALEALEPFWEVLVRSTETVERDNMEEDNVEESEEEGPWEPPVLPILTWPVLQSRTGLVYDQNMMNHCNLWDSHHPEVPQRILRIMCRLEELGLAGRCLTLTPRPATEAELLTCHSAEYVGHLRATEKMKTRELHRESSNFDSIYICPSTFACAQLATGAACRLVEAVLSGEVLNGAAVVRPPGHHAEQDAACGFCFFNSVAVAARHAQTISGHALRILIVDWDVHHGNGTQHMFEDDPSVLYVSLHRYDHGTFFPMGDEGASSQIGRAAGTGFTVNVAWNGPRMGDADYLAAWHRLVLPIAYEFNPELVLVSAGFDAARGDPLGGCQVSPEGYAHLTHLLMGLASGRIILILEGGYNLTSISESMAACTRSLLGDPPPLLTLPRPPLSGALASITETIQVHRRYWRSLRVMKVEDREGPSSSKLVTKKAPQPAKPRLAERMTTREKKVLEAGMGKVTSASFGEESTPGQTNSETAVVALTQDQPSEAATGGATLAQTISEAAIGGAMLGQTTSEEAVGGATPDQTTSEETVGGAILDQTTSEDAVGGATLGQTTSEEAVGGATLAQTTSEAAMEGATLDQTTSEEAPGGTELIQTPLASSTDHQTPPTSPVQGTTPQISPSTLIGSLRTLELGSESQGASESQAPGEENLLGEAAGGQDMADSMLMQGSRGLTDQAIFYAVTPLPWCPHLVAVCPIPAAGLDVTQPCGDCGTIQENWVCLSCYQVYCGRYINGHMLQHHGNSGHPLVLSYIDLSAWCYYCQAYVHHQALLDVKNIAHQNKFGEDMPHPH
Sequence of Histone deacetylase 9 (Q9UKV0 whole entry): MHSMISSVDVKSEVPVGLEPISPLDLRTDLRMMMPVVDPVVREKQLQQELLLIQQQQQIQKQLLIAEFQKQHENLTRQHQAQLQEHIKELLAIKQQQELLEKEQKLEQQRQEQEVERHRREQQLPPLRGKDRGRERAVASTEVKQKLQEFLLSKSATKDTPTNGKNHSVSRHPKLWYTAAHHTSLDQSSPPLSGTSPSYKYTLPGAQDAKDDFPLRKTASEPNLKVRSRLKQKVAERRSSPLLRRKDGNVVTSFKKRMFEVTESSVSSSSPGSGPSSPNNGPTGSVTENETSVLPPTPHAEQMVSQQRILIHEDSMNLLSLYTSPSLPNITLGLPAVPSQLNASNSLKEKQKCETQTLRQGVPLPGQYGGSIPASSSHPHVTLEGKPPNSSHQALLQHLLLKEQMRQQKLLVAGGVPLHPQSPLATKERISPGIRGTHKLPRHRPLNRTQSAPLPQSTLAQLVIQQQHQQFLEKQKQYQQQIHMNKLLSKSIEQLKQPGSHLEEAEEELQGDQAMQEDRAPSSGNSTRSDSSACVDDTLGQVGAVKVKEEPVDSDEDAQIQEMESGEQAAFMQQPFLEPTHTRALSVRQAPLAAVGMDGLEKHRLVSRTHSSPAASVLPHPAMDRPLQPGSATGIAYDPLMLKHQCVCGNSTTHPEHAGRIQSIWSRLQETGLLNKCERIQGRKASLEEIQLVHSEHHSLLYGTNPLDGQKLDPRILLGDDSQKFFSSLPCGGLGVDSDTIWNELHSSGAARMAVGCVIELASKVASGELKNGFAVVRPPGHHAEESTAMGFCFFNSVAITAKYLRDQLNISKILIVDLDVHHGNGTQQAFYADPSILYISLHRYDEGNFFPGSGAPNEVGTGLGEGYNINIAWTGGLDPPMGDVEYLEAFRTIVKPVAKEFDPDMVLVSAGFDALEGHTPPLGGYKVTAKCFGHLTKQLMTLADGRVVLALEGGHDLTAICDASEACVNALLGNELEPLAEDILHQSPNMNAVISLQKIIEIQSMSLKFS
Sequence of Tyrosine-protein kinase JAK2 (O60674 whole entry, the tested form may be a part): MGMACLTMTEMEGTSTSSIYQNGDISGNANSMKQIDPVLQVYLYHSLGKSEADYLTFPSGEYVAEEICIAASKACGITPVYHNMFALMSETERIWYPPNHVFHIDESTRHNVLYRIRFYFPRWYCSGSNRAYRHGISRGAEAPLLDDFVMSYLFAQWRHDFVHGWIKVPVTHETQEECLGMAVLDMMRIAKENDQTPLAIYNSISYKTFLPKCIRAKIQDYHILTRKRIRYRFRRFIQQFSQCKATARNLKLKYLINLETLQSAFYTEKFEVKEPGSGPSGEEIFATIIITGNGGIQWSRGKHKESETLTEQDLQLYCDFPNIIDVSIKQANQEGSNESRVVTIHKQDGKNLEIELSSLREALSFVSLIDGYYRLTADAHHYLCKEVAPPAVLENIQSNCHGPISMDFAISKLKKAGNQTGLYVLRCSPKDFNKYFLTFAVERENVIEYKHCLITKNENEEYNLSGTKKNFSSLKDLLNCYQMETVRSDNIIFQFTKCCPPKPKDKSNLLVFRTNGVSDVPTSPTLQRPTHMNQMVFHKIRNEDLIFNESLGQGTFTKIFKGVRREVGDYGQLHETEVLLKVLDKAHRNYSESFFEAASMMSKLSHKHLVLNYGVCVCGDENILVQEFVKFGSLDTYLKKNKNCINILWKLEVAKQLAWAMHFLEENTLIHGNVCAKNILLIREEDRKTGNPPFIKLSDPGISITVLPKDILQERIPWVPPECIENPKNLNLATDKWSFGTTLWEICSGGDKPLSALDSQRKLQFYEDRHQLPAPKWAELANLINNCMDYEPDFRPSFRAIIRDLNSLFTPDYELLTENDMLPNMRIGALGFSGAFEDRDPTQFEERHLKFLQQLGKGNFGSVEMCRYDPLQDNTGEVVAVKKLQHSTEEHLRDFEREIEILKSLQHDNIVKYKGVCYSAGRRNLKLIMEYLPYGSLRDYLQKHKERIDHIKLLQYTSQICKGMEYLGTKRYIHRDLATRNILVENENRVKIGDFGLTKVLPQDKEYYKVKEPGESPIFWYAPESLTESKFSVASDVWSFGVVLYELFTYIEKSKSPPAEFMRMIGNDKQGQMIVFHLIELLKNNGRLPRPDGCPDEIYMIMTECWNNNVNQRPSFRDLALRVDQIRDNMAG

Take `O=C(CCCCCCn1cc(-c2ncnc3[nH]ccc23)cn1)NO`: in data set [1], the solubility thermodynamic at 24 h was above 73 µg/mL. The Drug uptake result in the data set with Plasma was “Not Active”. Further, the inhibition at Histone deacetylase 9 worked out at 30%. For the same compound, the inhibition result in data set [2] is “Active”. The half-inhibitory concentration (IC50) with HEL 92.1.7 is 1330 nM; in “cells [4]”, 2010 nM; in the data set with KMS-12-BM, 2020 nM; in the data set “cells [5]”, 570 nM; in the data set on HL-60, 7.36 µM; on Histone deacetylase 11, 31 nM. Moreover, the half-life in data set [3] is 21 min. For the same compound, the Vd in data set [6] stood at 1.49 L/kg. In addition, in data set [7], the Activity came to 0%.
